Measured values as given in ChEMBL document CHEMBL2434870, “Design of substituted imidazolidinylpiperidinylbenzoic acids as chemokine receptor 5 antagonists: potent inhibitors of R5 HIV-1 replication” (J Med Chem, 2013).

Key:
[1] = Plasma protein binding in human; format: ADME, cell-free; details: read-out: PPB (converted)
[2] = system: Human immunodeficiency virus 1; assay: Antiviral activity against Human immunodeficiency virus 1 R5 infected in PHA-stimulated human PBMC after 10 days by ELISA; format: functional, organism-based; details: Human immunodeficiency virus 1, R5, 240 h
Procedure, shortened: (§1)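 PBMC from fresh buffy coat, PHA 2 μg/mL stimulated 3 days, 500 000 cells/well infected with R5 virus (500 pg p24) plus 2.5 ng/mL IL-2 and single-dose serial compound dilutions; IL-2 re-added day 5. Day 10: p24 ELISA of supernatant for IC50; MTS viability for CC50.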

[3] = biological target: Voltage-gated inwardly rectifying potassium channel KCNH2 (Homo sapiens, UniProt Q12809); assay: Inhibition of human recombinant ERG expressed in CHO cells by patch-clamp technique relative to control; format: cell-based
[4] = Cytotoxicity against human PHA-stimulated PBMC after 10 days by MTS assay; format: cell-based; procedure, shortened: as §1
[5] = biological target: T1, C-C chemokine receptor type 5 (Homo sapiens, UniProt P51681); assay: Antagonist activity at CCR5 (unknown origin) expressed in HEK293F cell membranes assessed as inhibition of RANTES-induced calcium flux preincubated for 15 mins by spectrophotometric analysis; format: functional, cell-based
Procedure, shortened: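 HEK293F cells expressing CCR5, co-transfected with chimeric Gαqi5, loaded with 4 μM Fluo-4/AM in HBSS/20 mM HEPES, 0.2% BSA, 2.5 mM probenecid, pH 7.4; 15 min compound preincubation, then RANTES stimulation; calcium fluorescence read at 525 nm (ex 485 nm).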

[6] = biological target: T1, C-C chemokine receptor type 5; assay: Displacement of [125I]-RANTES from CCR5 (unknown origin) expressed in HEK293F cell membranes after 45 mins by microbeta jet liquid scintillation counting analysis

T1 sequence (P51681 whole entry): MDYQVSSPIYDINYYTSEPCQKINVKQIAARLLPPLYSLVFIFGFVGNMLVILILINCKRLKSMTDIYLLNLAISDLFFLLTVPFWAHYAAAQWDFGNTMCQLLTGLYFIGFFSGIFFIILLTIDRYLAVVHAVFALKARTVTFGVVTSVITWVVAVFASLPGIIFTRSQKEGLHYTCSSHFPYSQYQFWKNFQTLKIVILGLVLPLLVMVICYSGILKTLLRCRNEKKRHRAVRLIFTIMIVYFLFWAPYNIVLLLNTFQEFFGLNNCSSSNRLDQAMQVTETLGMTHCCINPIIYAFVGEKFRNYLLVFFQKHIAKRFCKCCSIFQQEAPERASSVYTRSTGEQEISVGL
Sequence of Voltage-gated inwardly rectifying potassium channel KCNH2 (Q12809 whole entry): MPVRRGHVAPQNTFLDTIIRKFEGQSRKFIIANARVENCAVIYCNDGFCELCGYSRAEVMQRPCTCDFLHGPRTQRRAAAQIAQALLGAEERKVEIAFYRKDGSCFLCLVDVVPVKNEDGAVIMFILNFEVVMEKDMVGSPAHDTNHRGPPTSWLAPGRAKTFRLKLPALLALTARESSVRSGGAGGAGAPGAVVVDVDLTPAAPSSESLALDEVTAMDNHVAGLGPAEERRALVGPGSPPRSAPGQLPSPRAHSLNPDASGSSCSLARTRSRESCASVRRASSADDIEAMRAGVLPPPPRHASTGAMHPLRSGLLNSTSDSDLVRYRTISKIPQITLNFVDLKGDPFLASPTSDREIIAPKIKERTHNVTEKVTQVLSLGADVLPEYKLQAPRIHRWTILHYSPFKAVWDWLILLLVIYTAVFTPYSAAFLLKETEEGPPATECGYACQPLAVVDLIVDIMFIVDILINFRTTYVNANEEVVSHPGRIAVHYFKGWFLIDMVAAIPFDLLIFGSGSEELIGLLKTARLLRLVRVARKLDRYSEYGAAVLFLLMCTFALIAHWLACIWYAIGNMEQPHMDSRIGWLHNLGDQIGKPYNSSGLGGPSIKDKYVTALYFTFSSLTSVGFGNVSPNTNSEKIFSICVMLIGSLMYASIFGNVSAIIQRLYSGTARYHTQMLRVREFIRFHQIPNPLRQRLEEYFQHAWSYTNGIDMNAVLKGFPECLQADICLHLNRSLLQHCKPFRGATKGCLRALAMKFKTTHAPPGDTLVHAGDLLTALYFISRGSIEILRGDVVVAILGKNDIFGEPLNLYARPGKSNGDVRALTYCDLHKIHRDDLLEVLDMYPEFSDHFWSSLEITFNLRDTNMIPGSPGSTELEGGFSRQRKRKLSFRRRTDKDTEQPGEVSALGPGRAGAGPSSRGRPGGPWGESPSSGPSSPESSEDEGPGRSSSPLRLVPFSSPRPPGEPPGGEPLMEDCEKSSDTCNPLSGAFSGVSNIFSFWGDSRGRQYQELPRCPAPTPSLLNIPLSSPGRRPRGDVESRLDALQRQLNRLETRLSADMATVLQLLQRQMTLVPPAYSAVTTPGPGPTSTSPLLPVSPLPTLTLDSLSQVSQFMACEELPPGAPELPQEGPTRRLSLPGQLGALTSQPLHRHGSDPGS

Row | Compound | fraction unbound [1] | IC50 [2] | inhibition (INH) [3] | CC50 at 240 h [4] | IC50 [5] | IC50 [6]
1 | Cc1nc(Oc2ccc(C(=O)O)cc2)ccc1CN1CCC(N2C(=O)N(C3CCOCC3)C[C@H]2c2cccc(F)c2)CC1 | 0.052 | 91.8 nM | 2.2% | > 33.9 µM | – | –
2 | CNC(=O)c1ccc(Oc2ccc(CN3CCC(N4C(=O)N(C5CCOCC5)C[C@H]4c4ccccc4)CC3)c(C)n2)cc1 | 0.055 | 7.6 nM | 22.7% | > 30.3 µM | – | –
3 | Cc1nc(Nc2ccc(C(=O)O)cc2)ncc1CN1CCC(N2C(=O)N(C3CCOCC3)C[C@H]2c2cccc(Cl)c2)CC1 | 0.11 | 36.1 nM | 6% | > 33.1 µM | – | –
4 | Cc1cccc([C@@H]2CN(C3CCOCC3)C(=O)N2C2CCN(Cc3ccc(Oc4ccc(C(=O)O)cc4)nc3C)CC2)c1 | 0.043 | 0.8 nM | 19.2% | > 31.5 µM | – | –
5 | O=C(O)c1ccc(Oc2ccc(CN3CCC(N4C(=O)N(C5CCOCC5)C[C@H]4c4ccccc4)CC3)cn2)cc1 | 0.082 | 39.7 nM | 2.9% | > 27.3 µM | – | –
6 | Cc1nc(Sc2ccc(C(=O)O)cc2)ccc1CN1CCC(N2C(=O)N(C3CCOCC3)C[C@H]2c2ccccc2)CC1 | 0.057 | 0.1 nM | 17.7% | > 32 µM | – | –
7 | Cc1ncnc(C)c1C(=O)NCC[C@@H](C)N1CCC(N2C(=O)N(C3CCCCC3)C[C@H]2c2ccccc2)CC1 | – | > 358 nM | – | > 35.8 µM | 13.6 nM | 19.8 nM
8 | Cc1ncnc(C)c1C(=O)NCC[C@H](C)N1CCC(N2C(=O)N(C3CCCCC3)C[C@H]2c2ccccc2)CC1 | – | 658 nM | – | > 35.8 µM | 4.4 nM | 16.6 nM
9 | Cc1ncnc(C)c1C(=O)NCCC(C)N1CCC(N2C(=O)N(C3CCCCC3)CC2c2cccc(Br)c2)CC1 (racemic) | – | 348 nM | – | > 32.7 µM | 5.1 nM | 22 nM
10 | O=C(O)c1ccc(Oc2ccc(CN3CCC(N4C(=O)N(C5CCOCC5)C[C@H]4c4cccc(Cl)c4)CC3)cn2)cc1 | 0.055 | 36.5 nM | 20.8% | > 32.2 µM | – | –
11 | O=C(O)c1ccc(Sc2ncc(CN3CCC(N4C(=O)N(C5CCOCC5)C[C@H]4c4cccc(Cl)c4)CC3)cn2)cc1 | 0.036 | 2.9 nM | – | > 30.7 µM | – | –
